Only some compounds are listed: those with a hit (about 3% of all), similar ones and a draw of the others.
UBC13 polyUb = UBC13 polyubiquitin chain formation inhibitors, primary screen, biochemical, TR-FRET, uHTS; Ubiquitin-conjugating enzyme E2 N (Homo sapiens), P61088; inhibition, % at 20 µM; hit rate 0.47% among 330,000; AID 485273, 2010; in the data active means inhibition above about 45%, passing the limit was not always enough
Target sequence (P61088 whole entry, looked up): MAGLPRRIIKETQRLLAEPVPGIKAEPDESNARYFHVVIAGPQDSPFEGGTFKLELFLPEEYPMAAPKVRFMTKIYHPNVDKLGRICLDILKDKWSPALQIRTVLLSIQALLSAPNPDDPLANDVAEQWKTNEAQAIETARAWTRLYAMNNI
SENP7 block = SENP7 protease inhibitors, primary screen, biochemical, luminescence, uHTS; hit rate 1.5% among 330,000; recombinant SENP7, Z-RLRGG-aminoluciferin luminescence, 40 min; inhibition, % at 5 µM;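 active means inhibition above about 50% at the single test dose, limit read from the data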;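 further: plate controls were DMSO with enzyme for no effect and no enzyme buffer wells for full effect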
Apaf1 inhib = inhibitors of human Apaf-1 apoptosome, primary screen, biochemical, DEVD-Rh110 fluorescence, uHTS | Apoptotic protease-activating factor 1 (Homo sapiens), O14727 | reconstituted apoptosome caspase-3 activity | inhibition, % at 20 µM | hit rate 0.71% among 330,000 | AID 489030, 2010; active means inhibition of at least 40% at 20 µM;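 further: plate controls were DMSO wells for no effect and DEVD-CHO caspase inhibitor wells for full effect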
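detection = Rh110 fluorescence intensity | test system = biochemical Apaf-1 apoptosome reconstitution | also added = cytochrome c and DEVD-Rh110 substrate | schedule = 30 min plus 50 min, RT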
SENP8 block-1 = SENP8 protease inhibitors, primary screen, biochemical, luminescence; Sentrin-specific protease 8 (Homo sapiens), Q96LD8; purified SENP8, Z-RLRGG-aminoluciferin cleavage; inhibition, % at 10 µM; hit rate 1.2% among 330,000; AID 2540, 2010; in the data active means inhibition above about 50%
SENP6 inh = SENP6 protease inhibitors, primary screen, biochemical, luminescence, uHTS; inhibition, % at 10 µM; Recombinant SENP6 catalytic domain, aminoluciferin luminescence; hit rate 1.8% among 330,000; Sentrin-specific protease 6 (Homo sapiens), Q9GZR1;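 active means inhibition above about 50% at the single tested dose, limit read from the data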;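 further: plate controls were DMSO wells with enzyme for no effect and DMSO wells lacking enzyme for full effect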
SENP8 block-2 = human SENP8 protease inhibitors, primary screen, biochemical, fluorescence, Nedd8 protein substrate, uHTS; Sentrin-specific protease 8 (Homo sapiens), Q96LD8; recombinant SENP8; inhibition, % at 20 µM; hit rate 0.64% among 360,000; in the data active means inhibition mostly above about 40%, no sharp cut-off; inactive means mostly below about 27%
SENP8 conf = SENP8 protease inhibitors, retest, confirmation, biochemical, luminescence, single concentration. Recombinant SENP8, Z-RLRGG-aminoluciferin luminescence, 60 min. inhibition, % at 12.5 µM. shares compounds with SENP7 block. hit rate 40% among 6,200;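 active means mean inhibition across replicates above about 50%, limit read from the data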
SENP6 conf = SENP6 protease inhibitors, confirmation, biochemical, luminescence, single concentration | shares compounds with SENP7 block | recombinant SENP6, Z-RLRGG-aminoluciferin luminescence | inhibition, % at 12.5 µM | hit rate 58% among 6,200
SENP7 conf = SENP7 protease inhibitors, retest, confirmation, biochemical, luminescence, single concentration; AID 488917, 2010; shares compounds with SENP7 block; inhibition, % at 12.5 µM; recombinant SENP7, Z-RLRGG-aminoluciferin luminescence, 40 min; hit rate 69% among 6,200
Casp3 SENP sel = caspase-3 protease inhibitors, confirmation, selectivity assay for SENP inhibitor project, biochemical, single concentration; shares compounds with SENP7 block; purified caspase-3, Z-DEVD-aminoluciferin luminescence, 60 min; inhibition, % at 12.5 µM; hit rate 60% among 6,200; AID 488918, 2010;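 active means mean inhibition above about 50%, limit read from the data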;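 further: plate controls were enzyme with DMSO for no effect and wells without caspase-3 for full effect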
Target sequence (P42574 28-227 limits assumed): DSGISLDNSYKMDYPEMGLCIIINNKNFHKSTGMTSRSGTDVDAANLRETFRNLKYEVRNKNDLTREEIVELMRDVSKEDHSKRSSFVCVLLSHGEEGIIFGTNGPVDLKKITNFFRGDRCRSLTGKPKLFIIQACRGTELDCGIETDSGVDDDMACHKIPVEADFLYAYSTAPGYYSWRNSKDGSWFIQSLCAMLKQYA
SENP luc ctr = interferes with luciferase luminescence in SENP counter-screen; inhibition, % at 12.5 µM; AID 488919; hit rate 39% among 6,200; Pre-incubated SENP8/Z-RLRGG-aminoluciferin, luciferase luminescence interference; shares compounds with SENP7 block;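 active means mean inhibition above about 50% when retested at one dose, limit read from the data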;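 further: plate controls were DMSO wells with completed reaction for no effect and substrate without enzyme for full effect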
An asterisk follows results filed as active; . = no result shown.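 How the source made its calls, unless noted: active means mean inhibition above about 50% in the one-dose retest (limit read from the data); inactive means the rest.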

SMILES	UBC13 polyUb	SENP7 block	Apaf1 inhib	SENP8 block-1	SENP6 inh	SENP8 block-2	SENP8 conf	SENP6 conf	SENP7 conf	Casp3 SENP sel	SENP luc ctr
CC1(/[N+]([O-])=C/c2cccc(Cl)c2)CCCCC1=O (centres undefined)	-6	1	1	-6	-5	16	.	.	.	.	.
CCC(=O)Nc1ccc(C(=O)COC(=O)CCN2C(=O)C3CC=CCC3C2=O)cc1 (centres undefined)	-4	-6	-11	-18	-9	-14	.	.	.	.	.
Oc1ccc(N=Nc2c(O)ccc3ccccc23)cc1	-115	-5	18	64*	69*	9	67*	68*	72*	12	18
Cc1c(NC(=O)c2ccc(S(=O)(=O)Nc3ccccc3F)cc2)c(=O)n(-c2ccccc2)n1C	-10	-14	4	-14	-11	-5	.	.	.	.	.
COc1cccc(-c2cc(C(=O)Nc3cccc(O)c3)no2)c1	6	97*	-6	94*	99*	9	88*	90*	102*	92*	90*
Oc1c(C=NCc2ccccc2)sc2ccccc12	-3	-5	10	-6	6	-29	.	.	.	.	.
O=C(N/N=C/c1ccc2ncccc2c1)c1ccco1	-27	66*	1	33	66*	14	53*	53*	84*	87*	64*
CCCCCCC#Cc1ccc2c(c1)COc1c3ccccc3nn1-2	-17	-6	17	-14	-15	10	.	.	.	.	.
COc1cccc(OCc2cc(/C=N/Nc3ccc(C(=O)O)cc3)ccc2OC)c1	-10	11	-7	80*	87*	-201	58*	84*	95*	48	22
O=C1/C(=C/c2ccccc2)CCC1C1CCCC1 (centres undefined)	18	64*	4	0	73*	15	4	6	22	29	23
Cc1cc(C(=O)Nc2nc3ccc(S(C)(=O)=O)cc3s2)c(C)o1	4	93*	20	41	96*	-31	34	89*	101*	94*	14
COc1ccc(-c2nc(C#N)c(N3CCc4ccccc4C3)o2)cc1OC	16	-9	9	5	0	-306	.	.	.	.	.
CCN(CC)S(=O)(=O)c1ccc(NC(=O)c2ccccn2)cc1	6	59*	1	39	64*	12	49	48	81*	68*	57*
O=C(Nc1nnc(-c2ccccc2)s1)c1ccccc1O	-1	63*	17	84*	80*	-250	17	30	15	16	7
O=C(CN1C(=O)COc2ccc(S(=O)(=O)N3CCCCC3)cc21)NCc1ccccc1Cl	-5	5	15	-8	-13	-1	.	.	.	.	.
CCOc1ccc(Br)cc1S(=O)(=O)NC1=NCCCCC1	4	-7	-2	-2	4	18	.	.	.	.	.
COc1ccc(NC(=O)N2CCc3ccccc32)cc1	3	96*	-2	86*	95*	13	93*	93*	99*	94*	91*
CCC1Oc2ccccc2N(CC(=O)NC2CCCC2)C1=O (centres undefined)	1	-6	-5	-16	-13	17	.	.	.	.	.

Source: PubChem
